# Reference: ChEMBL document CHEMBL1137344, “Flavonoid dimers as bivalent modulators for P-glycoprotein-based multidrug resistance: synthetic apigenin homodimers linked with defined-length poly(ethylene glycol) spacers increase drug retention and enhance chemosensitivity in resistant cancer cells” (J Med Chem, 2006)
# Activity calls are given as the source filed them. The calls are words filed in the database; no cut-off is given here.
# Columns and labels:
# MDA-MB-435 [1] = assay: Effect on P-gp-mediated drug efflux in multidrug resistant MDA435/LCC6 cells assessed as relative fold in intracellular DOX accumulation at 10 uM; format: functional, Homo sapiens
# Method in brief: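 Resistant MDA435/LCC6 cells grown to confluence, preincubated 30 min at 37 °C in fresh DMEM with modulator (0–20 µM), then DOX added (final 20 µM) for 2 h at 37 °C. Cells trypsinized, washed in cold PBS, lysed in 0.3 N HCl/50% ethanol, sonicated, centrifuged. Supernatant fluorescence read at ex 470/em 585 nm. Mean ± SD of three independent experiments.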
# MDA-MB-435 [2] = assay: Cytotoxicity against MDA435/LCC6 cells at 5 uM; format: functional, cell-based; details: Homo sapiens
# MDA-MB-435 [3] = assay: Reversal potency of vinblastine resistance in multidrug resistant MDA435/LCC6 cells by MTS assay; format: functional; details: Homo sapiens, in the assay text read “doxorubicin” for “vinblastine”
# MDA-MB-435 [4] = assay: Reversal of vinblastine resistance in multidrug resistant MDA435/LCC6 cells by MTS assay; format: functional, cell-based; details: Homo sapiens
# Method in brief: (§1)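 Resistant MDA435/LCC6 cells, 4-day MTS assay of paclitaxel or vinblastine dose-response with dimers at 5 µM or monomers at 10 µM. Verapamil 5 µM as positive control, DMSO 0.05% as solvent control. IC50 from curves, triplicate, some repeated three times and averaged.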
# MDA-MB-435 [5] = assay: Reversal of paclitaxel resistance in multidrug resistant MDA435/LCC6 cells by MTS assay; format: functional, cell-based; details: Homo sapiens; method in brief: as §1
# MDA-MB-435 [6] = assay: Reversal of vinblastine resistance in multidrug resistant MDA435/LCC6 cells by MTS assay at 10 uM; format: functional, cell-based; details: Homo sapiens
# Method in brief: (§2)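 MDA435/LCC6 MDR cells in DMEM with 10% FBS, 2000 cells/well, allowed to attach for 24 h. Anticancer drug was added in serial concentrations with or without modulator (dimers 5 µM, monomers 10 µM; 0.05% DMSO solvent control), then grown for 4 days at 37 °C, 5% CO2. MTS/PMS was added for 2 h and A490 read. Survival was taken relative to DMSO controls; IC60 for DOX, IC50 for the others; triplicate.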
# MDA-MB-435 [7] = assay: Cytotoxicity against MDA435/LCC6 cells at 10 uM; format: functional, cell-based; details: Homo sapiens
# MDA-MB-435 [8] = assay: Reversal of DOX resistance in multidrug resistant MDA435/LCC6 cells by MTS assay at 10 uM; format: functional, cell-based; details: Homo sapiens; method in brief: as §2
# P388/ADR [9] = assay: Reversal of DOX resistance in P388 ADR cells by MTS assay at 5 uM; format: functional, cell-based; details: Mus musculus
# Method in brief: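 P388/ADR cells: 3-day MTS assay of DOX dose-response with modulator at 5 µM, or 10 µM for monomers. Verapamil 5 µM and 0.05% DMSO as controls. IC50 from curves, triplicate points, mean ± SD of three independent experiments.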
# P388/ADR [10] = assay: Antiproliferative activity against adriamycin resistant P388 cells in presence of 5 uM 1,13-bis[4'-((5,7-dihydroxy)-4H-chromen-4-on-2-yl)phenyl]-1,4,7,10,13-pentaoxatridecane by ELISA; format: functional, cell-based; details: Mus musculus
# Method in brief: (§3)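 P388/ADR cells seeded 5000/well in RPMI 1640 with 10% FBS, given drug concentration series with or without 5 µM modulator for 3 days. MTS/PMS added for 2 h at 37 °C, absorbance at 490 nm. IC50 from dose-response curves versus 0.05% DMSO controls. RF = IC50 without modulator / IC50 with modulator.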
# P388 [11] = assay: Relative fold, IC50 in absence to presence of 1,13-bis[4'-((5,7-dihydroxy)-4H-chromen-4-on-2-yl)phenyl]-1,4,7,10,13-pentaoxatridecane in multidrug resistant P388 cells; format: functional, Mus musculus; method in brief: as §3
# MDA-MB-435 [12] = assay: Antiproliferative activity against MDA435/LCC6 cells by ELISA; format: functional, cell-based; details: Homo sapiens
# MDA-MB-435 [13] = assay: Antiproliferative activity against multidrug resistant MDA435/LCC6 cells in presence of 5 uM 1,13-bis[4'-((5,7-dihydroxy)-4H-chromen-4-on-2-yl)phenyl]-1,4,7,10,13-pentaoxatridecane by ELISA; format: functional, cell-based; details: Homo sapiens
# Method in brief: (§4)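 Resistant breast cells seeded 2000/well, allowed 24 h attachment, then exposed to anticancer-drug concentration series with or without 5 µM modulator for 4 days. MTS/PMS read at 490 nm after 2 h. IC50 from dose-response curves relative to 0.05% DMSO controls. RF = IC50 without modulator divided by IC50 with modulator.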
# MDA-MB-435 [14] = assay: Antiproliferative activity against multidrug resistant MDA435/LCC6 cells in presence of 5 uM verapamil by ELISA; format: functional, cell-based; details: Homo sapiens; method in brief: as §4
# MDA-MB-435 [15] = assay: Relative fold, IC50 in absence to presence of 1,13-bis[4'-((5,7-dihydroxy)-4H-chromen-4-on-2-yl)phenyl]-1,4,7,10,13-pentaoxatridecane in multidrug resistant MDA435/LCC6 cells; format: functional, Homo sapiens; method in brief: as §4
# MDA-MB-435 [16] = assay: Relative fold, IC50 in absence to presence of verapamil in multidrug resistant MDA435/LCC6 cells; format: functional, Homo sapiens; method in brief: as §4
# P388 [17] = assay: Antiproliferative activity against P388 cells by ELISA; format: functional, cell-based; details: Mus musculus
# Method in brief: (§5)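 MTS/PMS proliferation assay: cells seeded 5000/well in RPMI 1640 with 10% FBS and penicillin/streptomycin at 37 °C, 5% CO2. Drug series added and cells grown 3 days. MTS/PMS added for 2 h at 37 °C, absorbance read at 490 nm. Survival relative to DMSO (0.05%) controls; IC50 from dose-response curves, at least triplicate.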
# P388/ADR [18] = assay: Antiproliferative activity against adriamycin resistant P388 cells by ELISA; format: functional, cell-based; details: Mus musculus; method in brief: as §5
# MDA-MB-435 [19] = assay: Antiproliferative activity against multidrug resistant MDA435/LCC6 cells by ELISA; format: functional, cell-based; details: Homo sapiens
# Method in brief: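 MTS/PMS proliferation assay: cells seeded 2000/well, drugs added after 24 h attachment, growth 4 days in DMEM with 10% FBS at 37 °C, 5% CO2. MTS/PMS added for 2 h, absorbance read at 490 nm. Survival is taken relative to DMSO (0.05%) controls. IC50 is read from dose-response curves, at least triplicate, repeated twice.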
IC50 (P388/ADR [10]) [nM],IC50 (MDA-MB-435 [12]) [nM],IC50 (MDA-MB-435 [13]) [nM],IC50 (P388 [17]) [nM],IC50 (P388/ADR [18]) [nM],IC50 (MDA-MB-435 [19]) [nM],Compound,Activity (MDA-MB-435 [2]),Activity (P388/ADR [9]),Ratio IC50 (P388 [11]),Ratio IC50 (MDA-MB-435 [15]),also measured
,,,,,,O=c1cc(-c2ccc(OCCOCCOCCOc3ccc(-c4cc(=O)c5c(O)cc(O)cc5o4)cc3)cc2)oc2cc(O)cc(O)c12,inactive,,,,Activity (MDA-MB-435 [1]): 4; IC60 (MDA-MB-435 [3]): 1300 nM; IC50 (MDA-MB-435 [4]): 0.87 nM; IC50 (MDA-MB-435 [5]): 21.5 nM
,,,,,,O=c1cc(-c2ccc(OCCOCCOc3ccc(-c4cc(=O)c5c(O)cc(O)cc5o4)cc3)cc2)oc2cc(O)cc(O)c12,inactive,,,,Activity (MDA-MB-435 [1]): 4.5; IC60 (MDA-MB-435 [3]): 1300 nM; IC50 (MDA-MB-435 [4]): 0.61 nM; IC50 (MDA-MB-435 [5]): 19.9 nM
,,,,,,O=c1cc(-c2ccc(OCCOCCOCCOCCO)cc2)oc2cc(O)cc(O)c12,,,,,Activity (MDA-MB-435 [6]): inactive; Activity (MDA-MB-435 [7]): inactive; Activity (MDA-MB-435 [8]): inactive; EC50 (MDA-MB-435 [5]): > 10000 nM
,,,,,,O=c1cc(-c2ccc(OCCOCCOCCO)cc2)oc2cc(O)cc(O)c12,,,,,Activity (MDA-MB-435 [6]): inactive; Activity (MDA-MB-435 [7]): inactive; Activity (MDA-MB-435 [8]): inactive
,,,,,,O=c1cc(-c2ccc(OCCOCCOCCOCCOCCOCCOCCOCCOCCOc3ccc(-c4cc(=O)c5c(O)cc(O)cc5o4)cc3)cc2)oc2cc(O)cc(O)c12,inactive,inactive,,,
,,,,,,O=c1cc(-c2ccc(OCCOCCOCCOCCOCCOCCOCCOCCOc3ccc(-c4cc(=O)c5c(O)cc(O)cc5o4)cc3)cc2)oc2cc(O)cc(O)c12,inactive,inactive,,,
,,,,,,O=c1cc(-c2ccc(OCCOCCOCCOCCOCCOCCOCCOc3ccc(-c4cc(=O)c5c(O)cc(O)cc5o4)cc3)cc2)oc2cc(O)cc(O)c12,inactive,inactive,,,
,,,,,,O=c1cc(-c2ccc(OCCOCCOCCOCCOCCOCCOc3ccc(-c4cc(=O)c5c(O)cc(O)cc5o4)cc3)cc2)oc2cc(O)cc(O)c12,inactive,inactive,,,
,,,,,,O=c1cc(-c2ccc(OCCOCCOCCOCCOCCOc3ccc(-c4cc(=O)c5c(O)cc(O)cc5o4)cc3)cc2)oc2cc(O)cc(O)c12,inactive,inactive,,,
,,,,,,O=c1cc(-c2ccc(OCCOc3ccc(-c4cc(=O)c5c(O)cc(O)cc5o4)cc3)cc2)oc2cc(O)cc(O)c12,inactive,inactive,,,
123,300,550,22,1740,4690,COc1cccc2c1C(=O)c1c(O)c3c(c(O)c1C2=O)C[C@@](O)(C(=O)CO)C[C@@H]3O[C@H]1C[C@H](N)[C@H](O)[C@H](C)O1 [DOXORUBICIN],,,14,9,IC50 (MDA-MB-435 [14]): 300 nM; Ratio IC50 (MDA-MB-435 [16]): 16
30,2.9,4.8,22,1640,105,CC(=O)O[C@H]1C(=O)[C@@]2(C)[C@H]([C@H](OC(=O)c3ccccc3)[C@]3(O)C[C@H](OC(=O)[C@H](O)[C@@H](NC(=O)c4ccccc4)c4ccccc4)C(C)=C1C3(C)C)[C@]1(OC(C)=O)CO[C@@H]1C[C@@H]2O [PACLITAXEL],,,55,22,IC50 (MDA-MB-435 [14]): 5.2 nM; Ratio IC50 (MDA-MB-435 [16]): 20
,,,,,,COc1ccc(CCN(C)CCCC(C#N)(c2ccc(OC)c(OC)c2)C(C)C)cc1OC (stereo not drawn) [VERAPAMIL],,,,,IC50 (MDA-MB-435 [4]): 0.25 nM; EC50 (MDA-MB-435 [5]): 700 nM; IC50 (MDA-MB-435 [5]): 5.2 nM
4.3,0.34,0.42,4.1,95,4.4,CC[C@]1(O)C[C@@H]2CN(CCc3c([nH]c4ccccc34)[C@@](C(=O)OC)(c3cc4c(cc3OC)N(C)[C@H]3[C@@](O)(C(=O)OC)[C@H](OC(C)=O)[C@]5(CC)C=CCN6CC[C@]43[C@@H]65)C2)C1 [VINBLASTINE],,,22,10,IC50 (MDA-MB-435 [14]): 0.29 nM; Ratio IC50 (MDA-MB-435 [16]): 15
4.5,0.29,0.63,2.2,299,26,CC[C@]1(O)C[C@H]2CN(CCc3c([nH]c4ccccc34)[C@@](C(=O)OC)(c3cc4c(cc3OC)N(C=O)[C@H]3[C@@](O)(C(=O)OC)[C@H](OC(C)=O)[C@]5(CC)C=CCN6CC[C@]43[C@@H]65)C2)C1 [VINCRISTINE],,,66,41,

Compound,IC50 (P388/ADR [10]) [nM],IC50 (MDA-MB-435 [12]) [nM],IC50 (MDA-MB-435 [13]) [nM],IC50 (P388 [17]) [nM],IC50 (P388/ADR [18]) [nM],IC50 (MDA-MB-435 [19]) [nM],Activity (MDA-MB-435 [2]),Activity (P388/ADR [9]),Ratio IC50 (P388 [11]),Ratio IC50 (MDA-MB-435 [15]),also measured
O=C1c2c(O)ccc(O)c2C(=O)c2c(NCCNCCO)ccc(NCCNCCO)c21 [MITOXANTRONE],194,0.35,646,4.3,395,1440,,,2,2.2,
